TNAP act hiacc – activators of human TNAP at high phosphate acceptor concentration. purified TNAP, CDP-star luminescence, 1 M DEA, 30 min; active compounds read high; 0 = EDTA background, 1 = DMSO-only activity. 200,000 tested, under 10 active. AID 1136. activation factor at 20 µM;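 active means activation factor at least 2 at 20 µM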
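Measured by: Luminescent substrate turnover signal | Test system: Human TNAP | Input: TNAP 1/800 final | Dosing: 20 µM single point | Schedule: 30 min, room temperature | Controls: EDTA wells as negative control, DMSO wells as positive control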
TNAP inh no acc – inhibitors of human TNAP without phosphate acceptor; AID 1012; 200,000 tested, 0.26% active; inhibition, % at 20 µM; P05186; purified TNAP, CDP-star luminescence, 30 min;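 active means tissue-nonspecific alkaline phosphatase inhibition above about 50% at 20 µM in the single-dose screen, limit read from the data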
ABCB6 inh MLPCN – human ABCB6 transporter inhibition; Q9NP58; K562-ABCB6 porphyrin accumulation, flow cytometry, 1 h; active compounds read low; fluorescence ratio to DMSO, % at 10 µM; 360,000 tested, 0.19% active; AID 602162;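 active means fluorescence ratio to DMSO below 75%, the collection mean minus 3 SD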;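 further: signal is porphyrin accumulated inside mitochondria; lower ratio means ABCB6 inhibition with less porphyrin fluorescence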
Target sequence (Q9NP58 whole entry, looked up): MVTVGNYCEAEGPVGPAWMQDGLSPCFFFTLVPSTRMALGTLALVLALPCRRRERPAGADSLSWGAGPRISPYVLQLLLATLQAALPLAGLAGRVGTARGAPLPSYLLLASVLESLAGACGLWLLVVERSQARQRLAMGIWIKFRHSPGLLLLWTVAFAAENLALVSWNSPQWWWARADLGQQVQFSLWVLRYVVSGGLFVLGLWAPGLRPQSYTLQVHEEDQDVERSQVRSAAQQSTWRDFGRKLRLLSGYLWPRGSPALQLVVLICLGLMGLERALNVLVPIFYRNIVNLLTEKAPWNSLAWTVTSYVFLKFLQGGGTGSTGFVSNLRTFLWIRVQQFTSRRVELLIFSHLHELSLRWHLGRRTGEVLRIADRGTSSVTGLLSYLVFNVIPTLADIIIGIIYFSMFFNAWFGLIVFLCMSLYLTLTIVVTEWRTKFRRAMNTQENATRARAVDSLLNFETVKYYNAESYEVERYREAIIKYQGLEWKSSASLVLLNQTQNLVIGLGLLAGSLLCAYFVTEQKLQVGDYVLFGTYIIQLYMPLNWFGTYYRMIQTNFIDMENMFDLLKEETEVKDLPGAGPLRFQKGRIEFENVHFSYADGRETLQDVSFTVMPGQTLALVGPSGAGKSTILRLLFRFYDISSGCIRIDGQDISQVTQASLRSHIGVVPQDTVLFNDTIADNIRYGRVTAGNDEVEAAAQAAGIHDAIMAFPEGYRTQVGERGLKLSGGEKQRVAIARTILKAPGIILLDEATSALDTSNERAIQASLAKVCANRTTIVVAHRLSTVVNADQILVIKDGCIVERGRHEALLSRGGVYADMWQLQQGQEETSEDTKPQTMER
TNAP inh hi DEA – blocks human TNAP under high phosphate acceptor concentration | purified TNAP, CDP-star luminescence, 1 M DEA | inhibition, % at 20 µM | P05186 | 200,000 tested, 0.03% active;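 active means over 50% inhibition of tissue-nonspecific alkaline phosphatase at 20 µM in the single-dose screen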
CHT PAM – allosteric activators of human choline transporter CHT; Q9GZV3; CHT-expressing cells, membrane potential dye, choline EC20; active compounds read high; LV-AA mutant CHT in HEK293 cells; B-score at 10 µM; 310,000 tested, 0.49% active; AID 488977;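 active means initial fluorescence not abnormally high and integrated response B-score, plate-corrected, over 3 SD above library mean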
CHT inh – inhibitors of human choline transporter CHT; CHT-expressing cells, membrane potential dye, choline response; active compounds read low; B-score at 10 µM; 310,000 tested, 0.86% active;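 active means B-score over 3 SD under the library average, and starting fluorescence ratio not unusually high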;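 further: choline stimulus applied at its EC90 after an EC20 pre-addition; B-score computed on integrated fluorescence ratio after choline addition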
CHT activ conf – human CHT activation, confirmatory screen. shares compounds with CHT PAM. CHT-expressing cells, membrane potential dye fluorescence (FDSS); % of choline EC20–EC90 response window; HEK293 expressing CHT LV-AA mutant; choline added at its EC20. activation, % at 10 µM. 2,500 tested, 91% active. AID 504833;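 active means primary screen active, with duplicate mean activation above negative control mean plus 3 SD, cut at about 11% in these data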
HEK293 MP dye – CHT activator counter-screen hit in parental HEK293 cells. membrane potential dye fluorescence (FDSS); measured after EC20 choline addition. 2,500 tested, 62% active. ratio readout change at 10 µM, hits read low. shares compounds with CHT PAM;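 active means duplicate-averaged ratio beyond 3 SD from buffer wells, up or down, though filed actives are nearly all decreases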
Large screens that a line does not name were inactive (follow-up assays come after a bar, where shown). Only some compounds are listed: those with a hit (about 1.4% of all), similar ones and a draw of the others.

CCn1cc(C(=O)OCC(=O)OC2CC(C)CCC2C(C)C)c(=O)c2ccc(C)nc21 (configuration not stated)	none | CHT activ conf 31 | HEK293 MP dye inactive
C=CCn1cc(C(=O)OCC)c(=O)c2cc(F)c(F)cc21	CHT PAM 7 (no result: TNAP act hiacc, TNAP inh no acc, TNAP inh hi DEA) | CHT activ conf 48 | HEK293 MP dye -56
CCN(CC)CCSc1nnc2c3ccccc3n(CCc3ccccc3)c2n1	CHT PAM 8.54 (no result: TNAP act hiacc, TNAP inh no acc, TNAP inh hi DEA) | CHT activ conf 31.2 | HEK293 MP dye -35.3
CCOC(=O)c1sc2nc(SCC#N)n(CCCN3CCCC3=O)c(=O)c2c1C	none | CHT activ conf 21 | HEK293 MP dye inactive
CCCn1c(=O)c2ccccc2n2c(SCc3nc4ccccc4s3)nnc12	none
O=C(CN(Cc1cccs1)C(=O)CNC(=O)c1ccco1)NC1CCCCC1	none
CCOc1ccc(C(CC(=O)O)NC(=O)C2c3ccccc3Oc3ccccc32)cc1 (configuration not stated)	none
CC(C)(C)c1ccc(C(=O)N/N=C/c2ccccn2)cc1	none (no result: TNAP act hiacc, TNAP inh no acc, TNAP inh hi DEA)
CC1C(=O)N2CCCc3cc(NC(=O)c4ccccc4Br)cc1c32 (configuration not stated)	none (no result: TNAP act hiacc, TNAP inh no acc, TNAP inh hi DEA)
CC(OC(=O)C1CCCCC1)C(=O)Nc1cccc([N+](=O)[O-])c1 (configuration not stated)	none (no result: TNAP act hiacc, TNAP inh no acc, TNAP inh hi DEA, CHT PAM, CHT inh)
Cc1nnc(SCc2nc3scc(-c4ccccc4)c3c(=O)[nH]2)s1	none (no result: TNAP act hiacc, TNAP inh no acc, TNAP inh hi DEA)
Cc1ccc(C(CCNC(C)c2cccs2)c2ccco2)cc1 (configuration not stated)	none (no result: TNAP act hiacc, TNAP inh no acc, TNAP inh hi DEA) | CHT activ conf 12 | HEK293 MP dye inactive
CCCN1CCC(=O)N([C@H](COc2ccccc2)Cc2ccccc2)CC1	none (no result: TNAP act hiacc, TNAP inh no acc, TNAP inh hi DEA)
O=C(NCCc1ccccn1)c1ccc(OC2CCN(CCc3ccccc3)CC2)cc1	none (no result: TNAP act hiacc, TNAP inh no acc, TNAP inh hi DEA)
CCN(CC)CCCNC1=C(Cl)C(=O)c2ccccc2C1=O	none | CHT activ conf 61 | HEK293 MP dye -54
CCCCC[n+]1cccc2c3ccccc3ccc21	CHT PAM 7.54 | CHT activ conf 46.8 | HEK293 MP dye -74.2
O=[N+]([O-])c1ccc(C[n+]2cccc3ccc4cccnc4c32)cc1	none
Cc1cc(C)n2nc3nc4c(cc3c2n1)CCCC4	CHT PAM 6.96 | CHT activ conf 41.3 | HEK293 MP dye -47.3
CN1CCN(C(=O)CSc2nc(-c3ccncc3)ccc2C#N)CC1	CHT PAM 8.1 | CHT activ conf 44 | HEK293 MP dye -37
O=C(N/N=C/C=C/c1cccc([N+](=O)[O-])c1)c1ccncc1	CHT PAM 7.87 (no result: TNAP act hiacc, TNAP inh no acc, TNAP inh hi DEA) | CHT activ conf 13.5 | HEK293 MP dye inactive
Cc1ccnc(SCCn2c(N3CCN(C)CC3)nc3c2c(=O)n(C)c(=O)n3C)n1	none (no result: TNAP act hiacc, TNAP inh no acc, TNAP inh hi DEA)
Cn1c(=O)cc(SCC(=O)NCC2CCCO2)c2ccc(Cl)cc21 (configuration not stated)	none
Cc1nnc(Sc2cc(C(=O)NCCCN(C)Cc3ccccc3)c3ccccc3n2)s1	CHT PAM 6.5 | CHT activ conf 24 | HEK293 MP dye -29
Cc1cc2ncn(-c3ncnc4scc(-c5ccccc5)c34)c2cc1C	CHT PAM 8.4 | CHT activ conf 21 | HEK293 MP dye inactive
COc1ccc(C)cc1NC(=O)CCN1CCCC1	none
COc1ccc(C(=O)C2CCCN(C(=O)c3noc4c3CCCC4)C2)c(C)c1 (configuration not stated)	none
CSC1=Nc2sc3c(c2C2=NCCN12)CC(C)(C)OC3	none (no result: TNAP act hiacc, TNAP inh no acc, TNAP inh hi DEA, CHT PAM, CHT inh)
CCN1CCCC(NC(=O)c2cc([N+](=O)[O-])ccc2OC)C1 (configuration not stated)	CHT PAM 7.3 | CHT activ conf 36 | HEK293 MP dye -35
Cc1sc2nc(CN3CCCC3)nc(N3CCN(C(=O)c4ccco4)CC3)c2c1C	CHT PAM 7.3 | CHT activ conf 46 | HEK293 MP dye -39
COc1ccc(/C=C2\CN(Cc3ccccc3)C/C(=C\c3ccc(OC)c(O)c3)C2=O)cc1O	none (no result: TNAP act hiacc, TNAP inh no acc, TNAP inh hi DEA)
c1ccc2c(c1)N1CCN=C1N2CCN1CCCCC1	CHT PAM 9.78 | CHT activ conf 79.7 | HEK293 MP dye -80.4
CC(C)CCNC(=O)/C=C/c1ccc(Br)cc1	none | CHT activ conf 25.0 | HEK293 MP dye inactive
CCOC(=O)c1cnc2ccc(C(=O)OC)cc2c1Nc1ccc(C(=O)O)cc1	CHT PAM 8.9 | CHT activ conf 63 | HEK293 MP dye -63
Oc1ccc(/C=N/Nc2cc(N3CCOCC3)nc(N3CCOCC3)n2)cc1O	TNAP inh no acc 67.2, CHT PAM 7.13 | CHT activ conf 46.7 | HEK293 MP dye -62.1
COC(=O)c1ccccc1NC(=O)CSc1n[nH]c(C)n1	none
NC(=O)COC(=O)c1cccc(S(=O)(=O)N2CCN(c3ccc(F)cc3)CC2)c1	none
O=C(c1ccc(Cl)c(S(=O)(=O)N2CCCCC2)c1)N1CCN(c2ccccc2)CC1	none (no result: TNAP act hiacc, TNAP inh no acc, TNAP inh hi DEA)
CC1(C)Cc2c(sc3c2C2=NCCN2C=N3)CO1	CHT PAM 9.31 | CHT activ conf 74.9 | HEK293 MP dye -62.6
c1ccc2c(c1)N1CCCN=C1N2CCN1CCCCC1	CHT PAM 9.51 | CHT activ conf 30.8 | HEK293 MP dye -72.1
O=C(Nc1cc(-c2nc3ccccc3s2)ccc1Cl)c1ccc2c(c1)OCO2	none
Cc1ccc(SC(CC(=O)c2ccc(C)cc2)C(=O)O)cc1 (configuration not stated)	none
C[n+]1cn(Cc2cc(Cl)ccc2OC(F)F)c2ccccc21	CHT PAM 7.26 (no result: TNAP act hiacc, TNAP inh no acc, TNAP inh hi DEA) | CHT activ conf 54.1 | HEK293 MP dye inactive
O=C(O)c1ccc(N=N/C(=N\Nc2ccc(C(=O)O)cc2)c2ccccc2)cc1	none (no result: TNAP act hiacc, TNAP inh no acc, TNAP inh hi DEA)
Cc1ccc(C)c(-c2[nH]ncc2CN2CCCC(CO)(Cc3ccccc3C)C2)c1 (configuration not stated)	CHT PAM 6.45 | CHT activ conf 16.6 | HEK293 MP dye inactive
COC(=O)CSc1cc(C)nc2ccc(OC)cc12	none | CHT activ conf 44 | HEK293 MP dye -50
COc1ccc(Oc2nc(SC)nc3ccsc23)cc1	none
COc1ccc(-c2cc(-c3cc(C)ccc3O)[nH]n2)cc1	none
Cc1ccc(-c2c[n+](Cc3ccc(Cl)c(Cl)c3)c3n2CCC3)cc1	CHT PAM 7.02 | CHT activ conf 52.2 | HEK293 MP dye -30.4
CCc1nc(N2CCN(C(=O)CCCl)CC2)c2c3c(sc2n1)CCCC3	none (no result: TNAP act hiacc, TNAP inh no acc, TNAP inh hi DEA, CHT PAM, CHT inh)
CCn1cc(C(=O)OCC(=O)NCc2ccc3c(c2)OCO3)c(=O)c2ccc(C)nc21	CHT PAM 10 | CHT activ conf 60 | HEK293 MP dye -56
